Laboratory results as given in ChEMBL document CHEMBL4376859, “Prodrugs for nitroreductase-based cancer therapy-3: Antitumor activity of the novel dinitroaniline prodrugs/Ssap-NtrB enzyme suicide gene system: Synthesis, in vitro and in silico evaluation in prostate cancer” (Eur J Med Chem, 2020).
The source made the active and inactive calls. No cut-off for these calls is given here.

Experiments:
PC-3 [1] = assay: Cytotoxicity against human PC3 cells assessed as cell viability at 9 to 150 uM after 24 hrs by MTT assay relative to control; type: functional
Outline: (§1)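 Hep3B hepatoma, PC-3 prostate cancer and HUVEC (healthy control) cells were exposed to nitro compounds at 150, 75, 38, 19 and 9 µM for 24 h and 48 h. Viability was read by MTT assay, and IC50 values were derived from the growth inhibition curves.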

Putative nitroreductase [2] = target: T1, Putative nitroreductase (Staphylococcus saprophyticus subsp. saprophyticus (strain ATCC 15305 / DSM20229 / NCIMB 8711 / NCTC 7292 / S-41), UniProt Q4A0P1); assay: Substrate activity at Staphylococcus saprophyticus nitroreductase expressed in Escherichia coli BL21 (DE3) assessed as retention time by HPLC analysis; type: ADME
T1 sequence (Q4A0P1 whole entry): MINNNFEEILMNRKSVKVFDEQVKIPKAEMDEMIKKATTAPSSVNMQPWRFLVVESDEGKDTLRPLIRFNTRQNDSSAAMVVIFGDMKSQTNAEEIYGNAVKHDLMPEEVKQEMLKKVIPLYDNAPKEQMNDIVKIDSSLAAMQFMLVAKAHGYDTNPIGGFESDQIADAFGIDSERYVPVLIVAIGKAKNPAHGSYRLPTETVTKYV

Putative nitroreductase [3] = target: T1, Putative nitroreductase; assay: Substrate activity at Staphylococcus saprophyticus nitroreductase NtrB assessed as enzyme specific activity using NADH as cofactor in Tris-Cl buffer at pH 7.5 by HPLC analysis; type: ADME
[4] = Cytotoxicity against human HUVEC cells assessed as cell viability at 9 to 150 uM after 48 hrs by MTT assay relative to control; type: cell-based; settings: read-out: Activity; outline: as §1
Hep 3B2 [5] = assay: Cytotoxicity against human Hep3B cells assessed as cell viability at 9 to 150 uM after 24 hrs by MTT assay relative to control; type: functional; outline: as §1
Hep 3B2 [6] = assay: Cytotoxicity against human Hep3B cells assessed as cell viability after 48 hrs by MTT assay; type: functional, cell-based; outline: as §1
PC-3 [7] = assay: Cytotoxicity against human PC3 cells assessed as reduction in cell viability after 48 hrs by SRB assay; type: functional, cell-based
Outline: (§2)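 Compounds were reduced outside the cells by purified His-tag (Ni column) Ssap-NtrB. The reaction mix held 600 µM NADH and compound (150, 39, 9 µM, or 180, 18, 1.8 nM) and was applied to PC-3 cells. Controls were compound alone in 25 mM Tris/HCl pH 7.5, and enzyme alone at 31 µg/mL. After 48 h, SRB absorbance was read at 492 nm and converted to % viability.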

[8] = Cytotoxicity against human HUVEC cells assessed as cell viability at 9 to 150 uM after 24 hrs by MTT assay relative to control; type: cell-based; settings: read-out: Activity; outline: as §1
PC-3 [9] = assay: Cytotoxicity against human PC3 cells assessed as cell viability at 9 to 150 uM after 48 hrs by MTT assay relative to control; type: functional; outline: as §1
Putative nitroreductase [10] = target: T1, Putative nitroreductase; assay: Substrate activity at Staphylococcus saprophyticus nitroreductase NtrB assessed as Kcat/Km using NADH as cofactor in Tris-Cl buffer at pH 7.5 by HPLC analysis relative to CB1954/NfsB; type: ADME
Hep 3B2 [11] = assay: Cytotoxicity against human Hep3B cells assessed as cell viability at 9 to 150 uM after 48 hrs by MTT assay relative to control; type: functional; outline: as §1
Hep 3B2 [12] = assay: Cytotoxicity against human Hep3B cells assessed as cell viability after 24 hrs by MTT assay; type: functional, cell-based; outline: as §1
PC-3 [13] = assay: Cytotoxicity against human PC3 cells […] Staphylococcus saprophyticus nitroreductase NtrB assessed as reduction in cell viability in presence of NADH as cofactor after 48 hrs by SRB assay; type: functional, cell-based; settings: PC-3, 48 h; outline: as §2
PC-3 [14] = assay: Cytotoxicity against human PC3 cells […] Staphylococcus saprophyticus nitroreductase NtrB assessed as cell viability at 150 uM in presence of NADH as cofactor after 48 hrs by SRB assay relative to control; type: functional; settings: PC-3, 48 h, read-out: Activity; outline: as §2

| Structure (SMILES) | Activity (PC-3 [1]) | Retention_time (Putative nitroreductase [2]) | Activity (Putative nitroreductase [3]) | viability at 48 h, up to 150 µM [4] | Activity (Hep 3B2 [5]) | IC50 (Hep 3B2 [6]) | Activity (PC-3 [7]) | viability at 24 h, up to 150 µM [8] | Activity (PC-3 [9]) | fold change (FC) (Putative nitroreductase [10]) | Activity (Hep 3B2 [11]) | IC50 (Hep 3B2 [12]) | IC50 (PC-3 [13]) | viability at 150 µM (PC-3 [14]) |
| --- | --- | --- | --- | --- | --- | --- | --- | --- | --- | --- | --- | --- | --- | --- |
| O=[N+]([O-])c1ccc(N2CCCCC2)c([N+](=O)[O-])c1 | >80% | 24.21 min | 0.49 U/mg | 51 to 80% | 51 - 80% | 50.3 µM | inactive | > 80% | >80% |  |  |  |  |  |
| CCC(=O)Nc1cc(N2CCOCC2)c([N+](=O)[O-])cc1[N+](=O)[O-] |  | 20.95 min |  | 51 to 80% |  |  |  | 51 to 80% |  | 4.73 | 51 - 80% | 90.7 µM |  |  |
| CN(C)C(=O)Oc1cc(N2CCOCC2)c([N+](=O)[O-])cc1[N+](=O)[O-] |  | 19.28 min |  | 51 to 80% | >80% |  |  | 51 to 80% |  |  | >80% |  |  |  |
| COc1cccc(Nc2ccc([N+](=O)[O-])cc2[N+](=O)[O-])c1 | >80% | 18.56 min |  | > 80% | >80% |  | inactive | > 80% | >80% |  | >80% |  | > 150 µM | 50% |
| O=[N+]([O-])c1cc([N+](=O)[O-])c(Nc2ccc(S(=O)(=O)O)cc2)cc1Nc1ccc(S(=O)(=O)O)cc1 | >80% | 4.4 min | 2.12 U/mg | > 80% | 51 - 80% | 71.9 µM |  | > 80% | >80% | 2.37 |  |  |  |  |
| O=[N+]([O-])c1ccc(NC2CCCCC2)c([N+](=O)[O-])c1 | >80% | 20.58 min |  | > 80% | >80% |  | inactive | > 80% | >80% |  | >80% |  | > 150 µM | 50% |
| Nc1ccccc1Nc1ccc([N+](=O)[O-])cc1[N+](=O)[O-] | >80% | 16.85 min |  | > 80% | >80% |  | inactive | > 80% | >80% | 0.41 | >80% |  | 15 µM |  |
| O=[N+]([O-])c1ccc(Nc2cc(F)cc(F)c2)c([N+](=O)[O-])c1 | >80% | 17.74 min |  | 51 to 80% | >80% | 89.4 µM | inactive | 51 to 80% | >80% |  |  |  |  |  |
| CCC(=O)Oc1cc(N2CCOCC2)c([N+](=O)[O-])cc1[N+](=O)[O-] |  |  |  | 51 to 80% | >80% |  |  | 51 to 80% |  |  | >80% |  |  |  |
